Laboratory results reported in ChEMBL document CHEMBL5352422, “Development of l-Dopa-containing diketopiperazines as blood-brain barrier shuttle” (Eur J Med Chem, 2022).

Legend:
[1] = Antioxidant activity against rat Cerebral cortex cell assessed as H2O2 equivalent of total oxidative stress at 10 nM incubated for 24 hrs (0.7 to 2.3 micromolequiv/L); assay type: functional, Cerebral cortex neuron
[2] = Induction of DNA damage in rat Cerebral cortex cell assessed as total DNA damage score at 500 nM incubated for 24 hrs by Comet assay (reference value: 36.8 to 89.2); assay type: functional, Cerebral cortex neuron
[3] = Induction of DNA damage in Primary human whole blood cell assessed as total DNA damage score at 250 nM incubated for 24 hrs by Comet assay (reference value: 35.4 to 77.9); assay type: functional
[4] = Genotoxicity in human Lymphocyte assessed as micronuclei formation measured per 1000 cells at 50 nM incubated for 72 hrs giemsa staining based analysis (reference value: 4.5 to 17.9); assay type: toxicity, cell-based; settings: 0.05 µM
Method in brief: (§1)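 Human whole-blood lymphocyte cultures with phytohemagglutinin, incubated with compound for 72 h at 37 °C. Cytochalasin B added at 44 h. Cells fixed in ice-cold methanol/acetic acid 1:1, cytospun, Giemsa-stained. At least 1000 binucleated lymphocytes per concentration scored for micronuclei by one observer.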

[5] = Antioxidant activity against Primary human whole blood cell assessed as H2O2 equivalent of total oxidative stress at 500 nM incubated for 24 hrs (0.6 to 1.9 micromolequiv/L); assay type: functional
[6] = Induction of DNA damage in rat Cerebral cortex cell assessed as total DNA damage score at 10 nM incubated for 24 hrs by Comet assay (reference value: 36.8 to 89.2); assay type: functional, Cerebral cortex neuron
[7] = Stability of the compound in hydrochloric acid buffer assessed as chemical hydrolysis by measuring observed rate constant at pH 1.2; assay type: physicochemical
Method in brief: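 Chemical hydrolysis at 37 °C in hydrochloric acid buffer pH 1.2 or phosphate buffer pH 7.4. Remaining compound followed by HPLC with UV detection. t1/2 and k_obs are means of three experiments ± SD.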

[8] = Stability in human plasma assessed as half life by HPLC method; assay type: ADME, cell-free
Method in brief: (§2)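 Stock added to 37 °C human plasma diluted with 0.02 M phosphate buffer pH 7.4 to 80% plasma. Aliquots taken over time were quenched with 0.01 M HCl in methanol, centrifuged 5 min at 5000 g, and supernatant analyzed by HPLC-UV. t1/2 and k_obs are means of three experiments ± SD.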

[9] = Antioxidant activity against Primary human whole blood cell assessed as H2O2 equivalent of total oxidative stress at 250 nM incubated for 24 hrs (0.6 to 1.9 micromolequiv/L); assay type: functional
[10] = Cytotoxicity against rat Cerebral cortex cell at 10 to 500 nM incubated for 24 hrs by LDH assay; assay type: toxicity, cell-based; settings: cerebral cortex neuron, 0.5 µM, dose 10-500 nM
Method in brief: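 Rat fetal cortical neuron or human whole-blood cultures treated 24 h at 37 °C with aqueous compound at 10–500 nM. LDH released into 100 µL of medium measured by kit as the rate of NAD+ reduction (lactate to pyruvate), absorbance increase at 490 nm. Mitomycin C 10^-7 M as positive control; four independent experiments.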

[11] = Partition coefficient, logP of the compound by HPLC-UV analysis; assay type: physicochemical; settings: octanol/water
[12] = Stability of the compound in stimulated gastric fluid at 10 mg/ml pepsin by measuring observed rate constant measured upto 60 mins by HPLC analysis; assay type: ADME; settings: simulated gi fluid, 1 h
Method in brief: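 USP simulated gastric fluid containing pepsin, preheated, in a 37 °C shaking water bath. Samples at 0, 15, 30 and 60 min were deproteinized with ice-cold acetonitrile containing 0.5% formic acid, centrifuged at 4 °C, filtered and analyzed by HPLC. Means of three experiments.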

[13] = Antioxidant activity against rat Cerebral cortex cell assessed as H2O2 equivalent of total oxidative stress at 250 nM incubated for 24 hrs (0.7 to 2.3 micromolequiv/L); assay type: functional, Cerebral cortex neuron
[14] = Stability in human plasma assessed as observed rate constant by HPLC method; assay type: ADME, cell-free; method in brief: as §2
[15] = Cytotoxicity against Primary human whole blood cell at 10 to 500 nM incubated for 24 hrs by MTT assay; assay type: toxicity, cell-based; settings: 0.5 µM, dose 10-500 nM
Method in brief: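 Primary cultures (rat fetal cortical neurons; human whole-blood cultures with phytohemagglutinin) exposed to aqueous compound at 10–500 nM for 24 h at 37 °C. Then incubated with 0.7 mg/mL MTT for 30 min at 37 °C, formazan extracted with isopropanol/formic acid 95:5, read at 560 nm. Control formazan = 100% viability. Mitomycin C 10^-7 M as positive control; n = 4.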

[16] = Induction of DNA damage in Primary human whole blood cell assessed as total DNA damage score at 100 nM incubated for 24 hrs by Comet assay (reference value: 35.4 to 77.9); assay type: functional
[17] = Induction of DNA damage in rat Cerebral cortex cell assessed as 8-OH-dG adducts formation at 50 nM incubated for 24 hrs by […] (reference value: 0.14 to 1.92 pg/ml); assay type: functional, Cerebral cortex neuron
Method in brief: (§3)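 Primary rat cerebral cortex neurons from fetuses, grown in neurobasal medium with FCS on poly-D-lysine flasks and used after 8 days. Aqueous compound at 10–500 nM for 24 h at 37 °C. Untreated cultures served as negative control and MMC 10^-7 M as positive control. 8-OH-dG measured with a commercial ELISA-type kit and reported in pg/mL. Four independent experiments, mean ± SD.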

[18] = Apparent permeability of the compound across apical side to basolateral side in human Caco-2 cells measured upto 180 mins by HPLC analysis; assay type: ADME, cell-based
[19] = Induction of DNA damage in rat Cerebral cortex cell assessed as 8-OH-dG adducts formation at 500 nM incubated for 24 hrs by […] (reference value: 0.14 to 1.92 pg/ml); assay type: functional, Cerebral cortex neuron; method in brief: as §3
[20] = Effective permeability of compound at 500 uM incubated for 18 hrs by […] method; assay type: ADME; settings: read-out: Peff
Method in brief: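 PAMPA-BBB: donor contained compound at 500 µM final in PBS pH 7.4 with 20% v/v MeOH. Incubated 18 h. Donor and acceptor concentrations measured by HPLC; effective permeability Pe (cm/s) calculated.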

[21] = Genotoxicity in human Lymphocyte assessed as micronuclei formation measured per 1000 cells at 500 nM incubated for 72 hrs giemsa staining based analysis (reference value: 4.5 to 17.9); assay type: toxicity, cell-based; settings: 0.5 µM; method in brief: as §1
[22] = Genotoxicity in human Lymphocyte assessed as sister chromatid exchange measured per cells at 100 nM incubated for 72 hrs giemsa staining based fluorescence method (reference value: 6.6 to 14.3); assay type: toxicity, cell-based; settings: 0.1 µM
[23] = Antioxidant activity against Primary human whole blood cell assessed as H2O2 equivalent of total oxidative stress at 100 nM incubated for 24 hrs (0.6 to 1.9 micromolequiv/L); assay type: functional
[24] = Induction of DNA damage in rat Cerebral cortex cell assessed as 8-OH-dG adducts formation at 10 nM incubated for 24 hrs by Comet assay (reference value: 0.14 to 1.92 pg/ml); assay type: functional, Cerebral cortex neuron
[25] = Antioxidant activity against Primary human whole blood cell assessed as H2O2 equivalent of total oxidative stress at 50 nM incubated for 24 hrs (0.6 to 1.9 micromolequiv/L); assay type: functional
[26] = Antioxidant activity against Primary human whole blood cell assessed as trolox equivalent of total antioxidant capacity at 10 nM incubated for 24 hrs (19.3 to 32.5 mmolequiv/L ); assay type: functional
[27] = Antioxidant activity against rat Cerebral cortex cell assessed as trolox equivalent of total antioxidant capacity at 250 nM incubated for 24 hrs (14.7 to 27.5 mmolequiv/L ); assay type: functional, Cerebral cortex neuron

Kobs [7] | half-life [8] | logP [11] | Kobs [12] | Kobs [14] | Papp A→B at 3 h [18] | Papp at 18 h, 500 µM [20] | Compound | Activity [1] | Activity [2] | Activity [3] | Activity [4] | Activity [5] | Activity [6] | Activity [9] | Activity [10] | Activity [13] | Activity [15] | Activity [16] | Activity [17] | Activity [19] | further results
0.037 h⁻¹ | 0.096 h | 0.68 | 0.029 h⁻¹ | 7.22 h⁻¹ | 7.5 ×10⁻⁶ cm/s | 2.42 ×10⁻⁶ cm/s | C=CCSC[C@H]1NC(=O)[C@H](Cc2ccc(OC(C)=O)c(OC(C)=O)c2)NC1=O | 0.7 umolequiv/L | 37.6 | 35.7 | 4.9 | 0.7 umolequiv/L | 36.3 | 0.7 umolequiv/L | Non-Toxic | 0.7 umolequiv/L | Non-Toxic | 35.5 | 0.13 pg/mL | 0.15 pg/mL | Activity [21]: 5.2; Activity [22]: 6.9; Activity [23]: 0.7 umolequiv/L; Activity [24]: 0.14 pg/mL; Activity [25]: 0.7 umolequiv/L; Activity [26]: 19.2 mmolequiv/L; Activity [27]: 14.7 mmolequiv/L
0.005 h⁻¹ | 2.09 h | 0.35 | 0.008 h⁻¹ | 0.332 h⁻¹ | 17.4 ×10⁻⁶ cm/s | 4.88 ×10⁻⁶ cm/s | C#CCSC[C@H]1NC(=O)[C@H](Cc2ccc(OC(C)=O)c(OC(C)=O)c2)NC1=O | 0.7 umolequiv/L | 38.1 | 35.9 | 4.8 | 0.7 umolequiv/L | 36.9 | 0.7 umolequiv/L | Non-Toxic | 0.6 umolequiv/L | Non-Toxic | 35.6 | 0.14 pg/mL | 0.15 pg/mL | Activity [21]: 5.1; Activity [22]: 6.6; Activity [23]: 0.6 umolequiv/L; Activity [24]: 0.14 pg/mL; Activity [25]: 0.6 umolequiv/L; Activity [26]: 19.4 mmolequiv/L; Activity [27]: 15.4 mmolequiv/L
